Results reported in ChEMBL document CHEMBL1146596, “New lupane derived compounds with pro-apoptotic activity in cancer cells: synthesis and structure-activity relationships” (2003).

Key:
A549 = test: Tested for cytotoxicity against human lung adenocarcinoma A549 cell line; type: functional
How it was run: (§1)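 Cells were kept in DMEM/RPMI 1640 with 10% fetal calf serum, 2 mM glutamine and antibiotics. They were seeded at 2500–30 000 cells/well according to growth characteristics and preincubated 24 h at 37 °C, 5% CO2. Four-fold compound dilutions were tested in duplicate for 72 h. MTT was then added for 1–4 h, the formazan was dissolved in 10% SDS (pH 5.5) overnight, and OD was read at 540 nm. Survival was taken relative to mean control, and TCS50 was derived from dose–response curves.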

B16 [1] = test: Tested for cytotoxicity against mouse melanoma B16 cell line; type: functional; how it was run: as §1
BT-549 = test: Tested for cytotoxicity against human breast cancer BT549 cell line; type: functional; how it was run: as §1
CCRF-CEM [2] = test: Tested for cytotoxicity against human T-lymphoblastic leukemia CEM cell line; type: functional; how it was run: as §1
Caco-2 = test: Tested for cytotoxicity against human colon cancer Caco-2 cell line; type: functional; how it was run: as §1
CEM-DNR [3] = test: Tested for cytotoxicity against human T-lymphoblastic leukemia CEM-DNR 1/C2 cell line; type: functional; how it was run: as §1
CEM-DNR [4] = test: Tested for cytotoxicity against human T-lymphoblastic leukemia CEM-DNR bulk cell line; type: functional; how it was run: as §1
CCRF-CEM [5] = test: Cytotoxicity against chemosensitive CEM-T lymphoblastc leukemia cell line.; type: functional, Homo sapiens; how it was run: as §1
CEM-VCR 1/D/5 = test: Tested for cytotoxicity against human T-lymphoblastic leukemia CEM-VCR 1/D5 cell line; type: functional; how it was run: as §1
CEM-VCR 1/F3 = test: Tested for cytotoxicity against human T-lymphoblastic leukemia CEM-VCR 1/F3 cell line; type: functional; how it was run: as §1
CEM-VCR = test: Tested for cytotoxicity against human T-lymphoblastic leukemia CEM-VCR bulk cell line; type: functional; how it was run: as §1
DU-145 = test: Tested for cytotoxicity against human prostate cancer DU145 cell line; type: functional; how it was run: as §1
HT-29 = test: Tested for cytotoxicity against human colon cancer HT-29 cell line; type: functional; how it was run: as §1
HepG2 = test: Tested for cytotoxicity against human hepatocellular carcinoma HepG2 cell line; type: functional; how it was run: as §1
K562 [6] = test: Tested for cytotoxicity against human […] leukemia K562 cell line; type: functional; how it was run: as §1
K562 [7] = test: Tested for cytotoxicity against human […] leukemia K562-ARA-C cell line; type: functional; how it was run: as §1
K562 [8] = test: Tested for cytotoxicity against human […] leukemia K562-CdA cell line; type: functional; how it was run: as §1
K562 [9] = test: Tested for cytotoxicity against human […] leukemia K562-FLU D-CEM cell line; type: functional
How it was run: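 Cytotoxicity by MTT in fludarabine-resistant K562 subline (K562-FLUD), cultured in DMEM/RPMI 1640 with 10% fetal calf serum. Cells seeded at 2500–30 000/well, preincubated 24 h at 37 °C, 5% CO2. Fourfold dilutions in duplicate, 72 h exposure. MTT 1–4 h, formazan dissolved in 10% SDS overnight, OD 540 nm. Survival relative to control; TCS50 taken from dose–response curves.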

K562 [10] = test: Tested for cytotoxicity against human […] leukemia K562-GEM cell line; type: functional; how it was run: as §1
SK-MEL3 = test: Tested for cytotoxicity against human melanoma MEL-3 cell line; type: functional; how it was run: as §1
MDA-MB-238 = test: Tested for cytotoxicity against human breast cancer MDA-MB-238 cell line; type: functional; how it was run: as §1
LNCaP = test: Tested for cytotoxicity against human prostate cancer LNCaP cell line; type: functional; how it was run: as §1
MCF7 = test: Tested for cytotoxicity against human breast cancer MCF-7 cell line; type: functional; how it was run: as §1
NIH3T3 = test: Tested for cytotoxicity against mouse immortalized fibroblast NIH3T3 cell line; type: functional; how it was run: as §1
OVCAR-3 = test: Tested for cytotoxicity against human ovarian cancer OVCAR-3 cell line; type: functional; how it was run: as §1
SAOS-2 = test: Tested for cytotoxicity against human […] Saos2 cell line; type: functional; how it was run: as §1
SW-620 = test: Tested for cytotoxicity against human colon cancer SW620 cell line; type: functional; how it was run: as §1
U-87 MG = test: Tested for cytotoxicity against human glioblastoma U87MG cell line; type: functional, U-87MG ATCC; how it was run: as §1
U2OS = test: Tested for cytotoxicity against human osteosarcoma U2OS cell line; type: functional; how it was run: as §1
Homo sapiens = organism: Homo sapiens; test: Tested for cytotoxicity against human normal lymphocytes; type: functional; how it was run: as §1
B16 [11] = test: Tested for cytotoxicity against mouse melanoma B16F cell line; type: functional; how it was run: as §1

SMILES | TCS50 (A549) | TCS50 (B16 [1]) | TCS50 (BT-549) | TCS50 (CCRF-CEM [2]) | TCS50 (CEM-DNR [3]) | TCS50 (CEM-DNR [4]) | TCS50 (CCRF-CEM [5]) | TCS50 (CEM-VCR 1/D/5) | TCS50 (CEM-VCR 1/F3) | TCS50 (CEM-VCR) | TCS50 (DU-145) | TCS50 (HT-29) | TCS50 (HepG2) | TCS50 (K562 [6]) | TCS50 (K562 [7]) | TCS50 (K562 [8]) | TCS50 (K562 [9]) | TCS50 (K562 [10]) | TCS50 (SK-MEL3) | TCS50 (MDA-MB-238) | other results
CC(=O)OC[C@@]1(C(=O)O)CC[C@]2(C)[C@H](CC[C@@H]3[C@@]4(C)CC[C@H](OC(C)=O)C(C)(C)[C@@H]4CC[C@]32C)C1=O | 2.8 µM | 0.43 µM | 2.03 µM | 1 µM | 0.61 µM | 1.05 µM | 1 µM | 2.93 µM | 3.27 µM | 2.51 µM | 0.84 µM | 3.57 µM | 1.67 µM | 0.19 µM | 0.63 µM | 0.28 µM | 0.35 µM | 0.94 µM | 1.28 µM | 1.35 µM | TCS50 (Caco-2): 2.97 µM; TCS50 (LNCaP): 1.12 µM; TCS50 (MCF7): 2.3 µM; TCS50 (NIH3T3): 7.21 µM; TCS50 (OVCAR-3): 0.9 µM; TCS50 (SAOS-2): 1.78 µM; TCS50 (SW-620): 1.22 µM; TCS50 (U-87 MG): 1.85 µM; TCS50 (U2OS): 1.53 µM; TCS50 (Homo sapiens): 12.5 µM; TCS50 (B16 [11]): 4.66 µM
COC(=O)[C@@]12CC[C@]3(C)[C@H](CC[C@@H]4[C@@]5(C)CC[C@H](OC(C)=O)C(C)(C)[C@@H]5CC[C@]43C)C1=C(C(C)C)C(=O)C2=O | 6.7 µM | 35.4 µM | 15.3 µM | 4.4 µM | 10.3 µM | 5.18 µM | 4.4 µM | 12.5 µM | 38.3 µM | 28.2 µM | 1.98 µM | 5.23 µM | 5.14 µM | 1.85 µM | 6.42 µM | 5.17 µM | 4.85 µM | 5.04 µM | 5.86 µM | 3.28 µM | TCS50 (Caco-2): 8.13 µM; TCS50 (LNCaP): 3.26 µM; TCS50 (MCF7): 12.9 µM; TCS50 (NIH3T3): 96.8 µM; TCS50 (OVCAR-3): 4.65 µM; TCS50 (SAOS-2): 7.9 µM; TCS50 (SW-620): 5.89 µM; TCS50 (U-87 MG): 23.8 µM; TCS50 (U2OS): 4.28 µM; TCS50 (Homo sapiens): 85.3 µM; TCS50 (B16 [11]): 67.9 µM
C=C(C=O)[C@@H]1CC[C@]2(C(=O)O)CC[C@]3(C)[C@H](CC[C@@H]4[C@@]5(C)CC[C@H](OC(C)=O)C(C)(C)[C@@H]5CC[C@]43C)C12 (stereo partly drawn) | 43.27 µM | 9.32 µM | 6.28 µM | 4 µM | 1.58 µM | 3.26 µM | 4 µM | 7.82 µM | 5.94 µM | 6.95 µM | 2.75 µM | 12.31 µM | 7.12 µM | 15.12 µM | 1.59 µM | 2.13 µM | 1.27 µM | 2.36 µM | 3.68 µM | 2.37 µM | TCS50 (Caco-2): 7.72 µM; TCS50 (LNCaP): 3.55 µM; TCS50 (MCF7): 4.3 µM; TCS50 (NIH3T3): 15.7 µM; TCS50 (OVCAR-3): 2.59 µM; TCS50 (SAOS-2): 4.8 µM; TCS50 (SW-620): 5.86 µM; TCS50 (U-87 MG): 98.3 µM; TCS50 (U2OS): 3.94 µM; TCS50 (Homo sapiens): 24.9 µM; TCS50 (B16 [11]): 12.4 µM
C=C(C)[C@@H]1CC[C@]2(C(=O)O)CC[C@]3(C)[C@H](CC[C@@H]4[C@@]5(C)CC[C@H](O)C(C)(C)[C@@H]5CC[C@]43C)[C@@H]12 [BETULINIC ACID] | 79.3 µM | 30.5 µM | >250 µM | >250 µM | >250 µM | >250 µM | 20 µM | 24.1 µM | 19.1 µM | 68.5 µM | 241 µM | >250 µM | 3.61 µM | 53.9 µM | >250 µM | >250 µM | >250 µM | 101 µM | 2.65 µM | 195 µM | TCS50 (LNCaP): 244 µM; TCS50 (MCF7): 194 µM; TCS50 (NIH3T3): >250 µM; TCS50 (OVCAR-3): 164 µM; TCS50 (SAOS-2): >250 µM; TCS50 (SW-620): >250 µM; TCS50 (U-87 MG): >228 µM; TCS50 (U2OS): >250 µM; TCS50 (Homo sapiens): >250 µM; TCS50 (B16 [11]): 4.6 µM
